Test results published in ChEMBL document CHEMBL1275561, “In vitro activities of doripenem, a new broad-spectrum carbapenem, against recently collected clinical anaerobic isolates, with emphasis on the Bacteroides fragilis group” (2008).
≈ marks a conversion by molar mass, not a printed value.

Tests used:
Format in all cases: functional
Bacteroides nordii [1] = test: Antimicrobial activity against Bacteroides nordii assessed as resistant isolates by agar dilution method
In short: (§1)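 CLSI agar dilution on enriched brucella agar (5% lysed defibrinated sheep blood, 1 μg/ml vitamin K1), plates made on test day. Log-phase inocula adjusted to 0.5 McFarland; about 10^5 CFU/spot by Steers replicator. Incubated anaerobically at 37°C for 48 h. MIC was the lowest concentration giving a marked change in growth versus the drug-free control plate. Resistance rates used CLSI anaerobe breakpoints. Controls were B. fragilis ATCC 25285 and B. thetaiotaomicron ATCC 29741.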

Parabacteroides merdae [2] = test: Antimicrobial activity against Bacteroides merdae assessed as resistant isolates by agar dilution method; in short: as §1
[3] = test system: Bacteroides thetaiotaomicron; test: Antimicrobial activity against Bacteroides thetaiotaomicron by agar dilution method
In short: (§2)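 CLSI agar dilution on enriched brucella agar (5% lysed defibrinated sheep blood, 1 μg/ml vitamin K1), with drug plates made on the test day. Log-phase cells were adjusted to 0.5 McFarland, and about 10^5 CFU/spot was delivered by Steers replicator. Plates were incubated anaerobically at 37°C for 48 h. MIC was the lowest concentration giving a marked growth change versus the control plate. Controls were B. fragilis ATCC 25285 and B. thetaiotaomicron ATCC 29741.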

Parabacteroides merdae [4] = test: Antimicrobial activity against Bacteroides merdae by agar dilution method; in short: as §2
Bacteroides fragilis [5] = test: Antimicrobial activity against Bacteroides fragilis assessed as resistant isolates by agar dilution method; in short: as §1
Cutibacterium acnes [6] = test: Antimicrobial activity against Propionibacterium acnes by agar dilution method
In short: (§3)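 Log-phase isolates were adjusted to 0.5 McFarland, and about 10^5 CFU/spot was delivered by Steers replicator. Plates were incubated anaerobically at 37°C for 48 h. MIC was the lowest concentration giving a marked growth change versus the control plate. Eubacterium lentum ATCC 43055 was the QC strain, with repeats when out of range.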

Phocaeicola vulgatus [7] = test: Antimicrobial activity against Bacteroides vulgatus assessed as resistant isolates by agar dilution method; in short: as §1
[8] = test system: Parabacteroides distasonis; test: Antimicrobial activity against Bacteroides distasonis assessed as resistant isolates by agar dilution method; in short: as §1
Parvimonas micra = test: Antimicrobial activity against Micromonas micros by agar dilution method
In short: (§4)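 Gram-positive anaerobes were tested by CLSI agar dilution on brucella agar enriched with 5% lysed defibrinated sheep blood and 1 μg/ml vitamin K1. Inoculum was log-phase growth at 0.5 McFarland, about 10^5 CFU/spot by replicator. Incubation was anaerobic, 37°C, 48 h. MIC was the lowest concentration with a marked growth change versus the drug-free plate. Eubacterium lentum ATCC 43055 was the control, and tests were repeated if it fell outside the CLSI range.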

Bacteroides fragilis [9] = test: Antimicrobial activity against Bacteroides fragilis by agar dilution method; in short: as §2
[10] = test system: Peptoniphilus asaccharolyticus; test: Antimicrobial activity against Peptoniphilus asaccharolyticus assessed as resistant isolates by agar dilution method; details: pooled result: one value given for 4 cell lines, strains, targets or settings
In short: (§5)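 Agar dilution following CLSI on brucella agar with 5% lysed defibrinated sheep blood and 1 μg/ml vitamin K1, plates made on test day. Log-phase cells at 0.5 McFarland, about 10^5 CFU/spot by Steers replicator, 48 h anaerobic at 37°C. MIC read as the lowest concentration causing a marked growth change versus control. Resistance counted by CLSI anaerobe breakpoints. Eubacterium lentum ATCC 43055 served as control.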

Bacteroides uniformis [11] = test: Antimicrobial activity against Bacteroides uniformis by agar dilution method; in short: as §2
[Clostridium] innocuum [12] = Antimicrobial activity against Clostridium innocuum assessed as resistant isolates by agar dilution method; details: pooled result: one value given for 4 cell lines, strains, targets or settings
Finegoldia magna [13] = test: Antimicrobial activity against Finegoldia magna assessed as resistant isolates by agar dilution method; in short: as §5
Peptostreptococcus sp. = test: Antimicrobial activity against Peptostreptococcus sp. by agar dilution method; in short: as §3
Bacteroides ovatus [14] = test: Antimicrobial activity against Bacteroides ovatus by agar dilution method; in short: as §2
Finegoldia magna [15] = test: Antimicrobial activity against Finegoldia magna by agar dilution method; in short: as §4
Anaerococcus prevotii = test: Antimicrobial activity against Anaerococcus prevotii by agar dilution method; in short: as §4
Propionibacterium [16] = test: Antimicrobial activity against Propionibacterium sp. assessed as resistant isolates by agar dilution method; in short: as §5
Phocaeicola vulgatus [17] = test: Antimicrobial activity against Bacteroides vulgatus by agar dilution method; in short: as §2
Bacteroides eggerthii [18] = test: Antimicrobial activity against Bacteroides eggerthii assessed as resistant isolates by agar dilution method; in short: as §1
Clostridium subterminale = test: Antimicrobial activity against Clostridium subterminale by agar dilution method
Bacteroides ovatus [19] = test: Antimicrobial activity against Bacteroides ovatus assessed as resistant isolates by agar dilution method; in short: as §1
Bacteroides caccae [20] = test: Antimicrobial activity against Bacteroides caccae by agar dilution method; in short: as §2
Clostridioides difficile = test: Antimicrobial activity against Clostridium difficile by agar dilution method
Cutibacterium acnes [21] = test: Antimicrobial activity against Propionibacterium acnes assessed as resistant isolates by agar dilution method; in short: as §5
[Clostridium] innocuum [22] = Antimicrobial activity against Clostridium innocuum by agar dilution method
Bacteroides caccae [23] = test: Antimicrobial activity against Bacteroides caccae assessed as resistant isolates by agar dilution method; in short: as §1
Clostridium perfringens = test: Antimicrobial activity against Clostridium perfringens by agar dilution method
[24] = test system: Bacteroides thetaiotaomicron; test: Antimicrobial activity against Bacteroides thetaiotaomicron assessed as resistant isolates by agar dilution method; in short: as §1
Propionibacterium [25] = test: Antimicrobial activity against Propionibacterium sp. by agar dilution method; in short: as §3
Bacteroides uniformis [26] = test: Antimicrobial activity against Bacteroides uniformis assessed as resistant isolates by agar dilution method; in short: as §1
Bacteroides nordii [27] = test: Antimicrobial activity against Bacteroides nordii by agar dilution method; in short: as §2
[28] = test system: Peptoniphilus asaccharolyticus; test: Antimicrobial activity against Peptoniphilus asaccharolyticus by agar dilution method; in short: as §4
[29] = test system: Clostridium paraputrificum; test: Antimicrobial activity against Clostridium paraputrificum by agar dilution method
Clostridium tertium = test: Antimicrobial activity against Clostridium tertium by agar dilution method
[30] = test system: Parabacteroides distasonis; test: Antimicrobial activity against Bacteroides distasonis by agar dilution method; in short: as §2
Bacteroides eggerthii [31] = test: Antimicrobial activity against Bacteroides eggerthii by agar dilution method; in short: as §2

**Q.** For CCC[C@@H]1C[C@@H](C(=O)N[C@@H]([C@H]2O[C@H](SC)[C@H](O)[C@@H](O)[C@H]2O)[C@H](C)Cl)N(C)C1 [CLINDAMYCIN], which Activity (Bacteroides nordii [1]) is on record?
**A.** 20%

**Q.** And the Activity (Parabacteroides merdae [2])?
**A.** 20%

**Q.** And the MIC50 [3]?
**A.** 2 µg/mL (≈ 4.71 µM)

**Q.** And the MIC90 [3]?
**A.** 128 µg/mL (≈ 301 µM)

**Q.** And the MIC50 (Parabacteroides merdae [4])?
**A.** 1 µg/mL (≈ 2.35 µM)

**Q.** What about the MIC90 (Parabacteroides merdae [4]) of the same molecule?
**A.** 8 µg/mL (≈ 18.8 µM)

**Q.** What about the Activity (Bacteroides fragilis [5]) of the same molecule?
**A.** 29.3%

**Q.** What about the MIC (Cutibacterium acnes [6]) of the same molecule?
**A.** 0.25 µg/mL (≈ 0.588 µM)

**Q.** And the MIC50 (Cutibacterium acnes [6])?
**A.** 0.25 µg/mL (≈ 0.588 µM)

**Q.** What about the MIC90 (Cutibacterium acnes [6]) of the same molecule?
**A.** 0.5 µg/mL (≈ 1.18 µM)

**Q.** And the Activity (Phocaeicola vulgatus [7])?
**A.** 32.3%

**Q.** And the Activity [8]?
**A.** 13.3%

**Q.** And the MIC50 (Parvimonas micra)?
**A.** 0.25 µg/mL (≈ 0.588 µM)

**Q.** And the MIC90 (Parvimonas micra)?
**A.** 32 µg/mL (≈ 75.3 µM)

**Q.** What about the MIC (Bacteroides fragilis [9]) of the same molecule?
**A.** 0.5 µg/mL (≈ 1.18 µM)

**Q.** And the MIC50 (Bacteroides fragilis [9])?
**A.** 0.5 µg/mL (≈ 1.18 µM)

**Q.** And the MIC90 (Bacteroides fragilis [9])?
**A.** 128 µg/mL (≈ 301 µM)

**Q.** What about the Activity [10] of the same molecule?
**A.** 12.2%

**Q.** And the MIC50 (Bacteroides uniformis [11])?
**A.** 2 µg/mL (≈ 4.71 µM)

**Q.** And the MIC90 (Bacteroides uniformis [11])?
**A.** 128 µg/mL (≈ 301 µM)

**Q.** What about the Activity ([Clostridium] innocuum [12]) of the same molecule?
**A.** 22.2%

**Q.** And the Activity (Finegoldia magna [13])?
**A.** 20%

**Q.** And the MIC50 (Peptostreptococcus sp.)?
**A.** 0.25 µg/mL (≈ 0.588 µM)

**Q.** What about the MIC90 (Peptostreptococcus sp.) of the same molecule?
**A.** 32 µg/mL (≈ 75.3 µM)

**Q.** And the MIC50 (Bacteroides ovatus [14])?
**A.** 2 µg/mL (≈ 4.71 µM)

**Q.** And the MIC90 (Bacteroides ovatus [14])?
**A.** 128 µg/mL (≈ 301 µM)

**Q.** And the MIC50 (Finegoldia magna [15])?
**A.** 0.5 µg/mL (≈ 1.18 µM)

**Q.** What about the MIC90 (Finegoldia magna [15]) of the same molecule?
**A.** 32 µg/mL (≈ 75.3 µM)

**Q.** And the MIC50 (Anaerococcus prevotii)?
**A.** 0.25 µg/mL (≈ 0.588 µM)

**Q.** And the MIC90 (Anaerococcus prevotii)?
**A.** 32 µg/mL (≈ 75.3 µM)

**Q.** What about the Activity (Propionibacterium [16]) of the same molecule?
**A.** 7.7%

**Q.** And the MIC (Phocaeicola vulgatus [17])?
**A.** 0.5 µg/mL (≈ 1.18 µM)

**Q.** What about the MIC50 (Phocaeicola vulgatus [17]) of the same molecule?
**A.** 0.5 µg/mL (≈ 1.18 µM)

**Q.** And the MIC90 (Phocaeicola vulgatus [17])?
**A.** 128 µg/mL (≈ 301 µM)

**Q.** What about the Activity (Bacteroides eggerthii [18]) of the same molecule?
**A.** 20%

**Q.** What about the MIC50 (Clostridium subterminale) of the same molecule?
**A.** 2 µg/mL (≈ 4.71 µM)

**Q.** And the MIC90 (Clostridium subterminale)?
**A.** 32 µg/mL (≈ 75.3 µM)

**Q.** What about the Activity (Bacteroides ovatus [19]) of the same molecule?
**A.** 42.9%

**Q.** And the MIC50 (Bacteroides caccae [20])?
**A.** 1 µg/mL (≈ 2.35 µM)

**Q.** And the MIC90 (Bacteroides caccae [20])?
**A.** 128 µg/mL (≈ 301 µM)

**Q.** And the MIC (Clostridioides difficile)?
**A.** 1 µg/mL (≈ 2.35 µM)

**Q.** What about the Activity (Cutibacterium acnes [21]) of the same molecule?
**A.** 5.6%

**Q.** And the MIC50 ([Clostridium] innocuum [22])?
**A.** 2 µg/mL (≈ 4.71 µM)

**Q.** What about the MIC90 ([Clostridium] innocuum [22]) of the same molecule?
**A.** 32 µg/mL (≈ 75.3 µM)

**Q.** What about the Activity (Bacteroides caccae [23]) of the same molecule?
**A.** 31.3%

**Q.** And the MIC50 (Clostridium perfringens)?
**A.** 0.25 µg/mL (≈ 0.588 µM)

**Q.** What about the MIC90 (Clostridium perfringens) of the same molecule?
**A.** 2 µg/mL (≈ 4.71 µM)

**Q.** And the Activity [24]?
**A.** 34.6%

**Q.** And the MIC (Propionibacterium [25])?
**A.** 0.25 µg/mL (≈ 0.588 µM)

**Q.** What about the MIC50 (Propionibacterium [25]) of the same molecule?
**A.** 0.25 µg/mL (≈ 0.588 µM)

**Q.** And the MIC90 (Propionibacterium [25])?
**A.** 2 µg/mL (≈ 4.71 µM)

**Q.** What about the Activity (Bacteroides uniformis [26]) of the same molecule?
**A.** 3.8%

**Q.** And the MIC50 (Bacteroides nordii [27])?
**A.** 1 µg/mL (≈ 2.35 µM)

**Q.** What about the MIC90 (Bacteroides nordii [27]) of the same molecule?
**A.** 8 µg/mL (≈ 18.8 µM)

**Q.** What about the MIC50 [28] of the same molecule?
**A.** 0.25 µg/mL (≈ 0.588 µM)

**Q.** And the MIC90 [28]?
**A.** 32 µg/mL (≈ 75.3 µM)

**Q.** What about the MIC50 [29] of the same molecule?
**A.** 2 µg/mL (≈ 4.71 µM)

**Q.** And the MIC90 [29]?
**A.** 32 µg/mL (≈ 75.3 µM)

**Q.** What about the MIC50 (Clostridium tertium) of the same molecule?
**A.** 2 µg/mL (≈ 4.71 µM)

**Q.** And the MIC90 (Clostridium tertium)?
**A.** 32 µg/mL (≈ 75.3 µM)

**Q.** What about the MIC50 [30] of the same molecule?
**A.** 1 µg/mL (≈ 2.35 µM)

**Q.** And the MIC90 [30]?
**A.** 128 µg/mL (≈ 301 µM)

**Q.** What about the MIC50 (Bacteroides eggerthii [31]) of the same molecule?
**A.** 1 µg/mL (≈ 2.35 µM)

**Q.** What about the MIC90 (Bacteroides eggerthii [31]) of the same molecule?
**A.** 8 µg/mL (≈ 18.8 µM)
